Assay results as given in ChEMBL document CHEMBL1150763, “Discovery of imidazo[1,5-c]imidazol-3-ones: weakly basic, orally active factor Xa inhibitors” (J Med Chem, 2008).

Tests used:
Coagulation factor X = Coagulation factor X (Homo sapiens, UniProt P00742); assay: Inhibition of human factor 10a
Plasma [1] = assay: Anticoagulant potency in human plasma assessed as concentration required to double the time to clot formation by PT assay; format: functional
Outline: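 Human normal plasma mixed with compound dilutions in DMSO (1.5 µL into 48.5 µL), preincubated 4 min at 37 °C, clotting started with thromboplastin and timed on an automatic coagulometer. Prolongation relative to DMSO; concentration doubling clotting time derived by least-squares regression; mean of duplicates.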

[2] = Basicity, pKa by titration method; format: physicochemical
Plasma [3] = assay: Anticoagulant potency in mouse plasma assessed as concentration required to double the time to clot formation by PT assay; format: functional
CYP3A4 = CYP3A4 (Homo sapiens, UniProt P08684); assay: Inhibition of CYP3A4 expressed in human B-lymphoblastoid cells at 10 uM; format: ADME, cell-based
Chain of CYP3A4 (P08684 whole entry): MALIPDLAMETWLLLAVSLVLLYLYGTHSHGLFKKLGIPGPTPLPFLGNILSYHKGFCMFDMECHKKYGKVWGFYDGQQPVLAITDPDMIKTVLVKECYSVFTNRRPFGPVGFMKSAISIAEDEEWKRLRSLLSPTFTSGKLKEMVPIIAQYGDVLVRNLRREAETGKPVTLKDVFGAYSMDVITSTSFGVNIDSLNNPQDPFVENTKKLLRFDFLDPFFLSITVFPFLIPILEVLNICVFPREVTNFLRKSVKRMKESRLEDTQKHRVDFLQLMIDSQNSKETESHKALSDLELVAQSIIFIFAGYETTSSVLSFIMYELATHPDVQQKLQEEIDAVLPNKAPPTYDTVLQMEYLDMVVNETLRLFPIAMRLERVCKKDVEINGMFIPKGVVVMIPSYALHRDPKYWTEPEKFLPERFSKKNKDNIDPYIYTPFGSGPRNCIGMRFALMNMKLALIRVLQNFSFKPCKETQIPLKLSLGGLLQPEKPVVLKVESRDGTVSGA
Outline: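 Recombinant CYP3A4 (10 nM, from CYP3A4-expressing human B-lymphoblastoid cells) incubated with 100 µM testosterone and 10 µM test compound for 30 min at 37 °C; 6β-hydroxytestosterone formation quantified by HPLC-UV.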

physchem = details: buffer, pH 7.4

Chain of Coagulation factor X (P00742 41-179 limits assumed): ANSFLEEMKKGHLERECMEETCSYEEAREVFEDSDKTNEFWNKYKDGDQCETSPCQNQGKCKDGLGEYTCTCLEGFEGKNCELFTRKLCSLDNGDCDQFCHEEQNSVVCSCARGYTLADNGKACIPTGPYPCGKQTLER
Chain of Coagulation factor X (P00742 235-488 limits assumed): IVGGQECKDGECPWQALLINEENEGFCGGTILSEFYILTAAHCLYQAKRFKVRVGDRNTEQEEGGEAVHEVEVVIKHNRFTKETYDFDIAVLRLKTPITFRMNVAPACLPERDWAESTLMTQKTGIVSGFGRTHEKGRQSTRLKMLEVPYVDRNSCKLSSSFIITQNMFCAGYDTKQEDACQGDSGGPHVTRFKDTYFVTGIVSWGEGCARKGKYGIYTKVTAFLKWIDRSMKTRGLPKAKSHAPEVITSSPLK

| SMILES | IC50 (Coagulation factor X) [nM] | Activity (Plasma [1]) [µM] | pKa [2] | Activity (Plasma [3]) [µM] | inhibition at 10 µM (CYP3A4) [%] | logD (physchem) |
| --- | --- | --- | --- | --- | --- | --- |
| Cn1ccnc1C1CCN(C(=O)CCS(=O)(=O)c2ccc3cc(Cl)ccc3c2)CC1 | 56 | 2.1 | – | – | – | – |
| Cc1ncc(C2CCN(C(=O)CCS(=O)(=O)c3ccc4cc(Cl)ccc4c3)CC2)n1C | – | 0.56 | 8.2 | 3.4 | 25 | – |
| O=C(CCS(=O)(=O)c1ccc2cc(Cl)ccc2c1)N1CCC(c2ncc[nH]2)CC1 | 1600 | >10 | – | – | – | – |
| O=C(CCS(=O)(=O)c1ccc2cc(Cl)ccc2c1)N1CCC(c2cnc3ccccn23)CC1 | 12 | 2.2 | 5.9 | – | – | 2.5 |
| CCCc1nccn1C1CCN(C(=O)CCS(=O)(=O)c2ccc3cc(Cl)ccc3c2)CC1 | 230 | 2 | – | – | – | – |
